Consider 2 compounds from ChEMBL document CHEMBL3856193, “Combretastatin A-4 analogues with benzoxazolone scaffold: Synthesis, structure and biological activity” (Eur J Med Chem, 2016).

The source made the active and inactive calls. The calls are words filed in the database; no cut-off is given here.

Data set [1] in a line: Solubility of compound in water. The data set is classed as physicochemical. The settings on record: buffer.
Data set [2] in a line: Cytostatic activity against human MDA-MB-231 cells assessed as cell survival up to 25 uM measured after 72 hrs by MTT assay relative to control. The data set is classed as functional. In general terms: Tetrazolium dyes change colour on reduction, which living cells bring about.
A short description of data set [3]: Growth inhibition of human HepG2 cells measured after 72 hrs by MTT assay. It is filed as functional, cell-based. The settings on record: HepG2, 72 h. The method, boiled down: (§1)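 Cells seeded at 1 x 10^4/100 µL, treated 24 h later with drug diluted from 2 mmol/L DMSO stock (0.01% DMSO final), 72 h incubation. MTT added for 3 h at 37°C, formazan dissolved in 0.1 N HCl/isopropanol, OD read at 550/630 nm. Eight replicates per concentration, mean ± SD. IC50 from curve fitting. Cells kept at 37°C in humidified CO2.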

Data set [4] can be described thus: Growth inhibition of human EAhy926 cells measured after 72 hrs by MTT assay. It is filed as functional, cell-based. The conditions noted are these: EA.hy 926, 72 h. The method, boiled down: as §1
Data set [5] can be described thus: Growth inhibition of human K562 cells measured after 72 hrs by MTT assay. It is filed as functional, cell-based. The settings on record: K562, 72 h. A digest of the protocol:
as §1

The nature of data set [6]: Antiproliferative activity against CA-4-resistant human HT-29 cells measured after 72 hrs by MTT assay. It is filed as functional, cell-based. The conditions noted are these: HT-29, 72 h. The method, boiled down: (§2)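 Cells seeded at 1 × 10^4 per well and left 24 h, then exposed to graded compound concentrations (stock 2 mmol/L in DMSO, final DMSO 0.01% in medium) for 72 h at 37 °C in humidified CO2. MTT (5 mg/mL) added for 3 h; formazan dissolved in 0.1 N HCl/isopropanol and read at 550/630 nm. Eight replicate wells per concentration; IC50 from curve fitting.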

A short description of data set [7]: Antiproliferative activity against mouse Colon 26 cells measured after 72 hrs by MTT assay. It is filed as functional, cell-based. The conditions noted are these: Colon 26, 72 h. A digest of the protocol: as §2
Data set [8] in a line: Antiproliferative activity against CA-4-resistant human A549 cells measured after 72 hrs by MTT assay. The data set is classed as functional, cell-based. The settings on record: A549, 72 h. A digest of the protocol: as §2
The nature of data set [9]: Cytostatic activity against human MCF7 cells assessed as cell survival up to 25 uM measured after 72 hrs by MTT assay relative to control. The data set is classed as functional.
A short description of data set [10]: Antiproliferative activity against human MCF10A cells measured after 72 hrs by MTT assay. It is filed as cell-based. The settings on record: MCF-10A. A digest of the protocol: as §2
Data set [11] can be described thus: Cell cycle arrest in human HepG2 cells assessed as accumulation in G2/M phase at growth inhibitory IC50 measured after 8 hrs by propidium iodide-staining based FACS analysis (reference value: 28%). The data set is classed as functional. More on the design: scale not given: the % may be the effect or the level left. On the technique in general: Flow cytometry measures light scatter and fluorescence of single cells or particles in a stream.

Data set [12] in a line: Cytostatic activity against human HaCaT cells assessed as cell survival up to 25 uM measured after 72 hrs by MTT assay relative to control. It is filed as functional.
Data set [13] is described as follows: Cytostatic activity against human NHEK cells assessed as cell survival up to 25 uM measured after 72 hrs by MTT assay relative to control. The data set is classed as ADME, cell-based. The settings on record: read-out: Survival.
Data set [14] in a line: Cell cycle arrest in human HepG2 cells assessed as accumulation of cells with 4N DNA content at growth inhibitory IC50 measured after 24 hrs by propidium iodide-staining based FACS analysis relative to control. Also noted: scale not given: the % may be the effect or the level left. It is filed as functional.
A short description of data set [15]: Cell cycle arrest in human HepG2 cells assessed as >4N DNA content at growth inhibitory IC50 measured after 24 hrs by propidium iodide-staining based FACS analysis relative to control. Also noted: scale not given: the % may be the effect or the level left. It is filed as functional.
The nature of data set [16]: Cell cycle arrest in human HepG2 cells assessed as decrease in accumulation of G2/M phase at growth inhibitory IC50 measured after 72 hrs by propidium iodide-staining based FACS analysis. The data set is classed as functional.
The nature of data set [17]: Cell cycle arrest in human HepG2 cells assessed as accumulation of hypoploid sub-G1 cells at growth inhibitory IC50 measured after 72 hrs by propidium iodide-staining based FACS analysis. The data set is classed as functional.
The species named for data set [18] is Sus scrofa. The data set is described as follows: Inhibition of porcine brain tubulin polymerization at 10 uM measured every 1 min for 40 mins in presence of GTP.
The species entered for data set [19] is Sus scrofa. As to the kind of experiment: Induction of porcine brain tubulin polymerization assessed as time required to reach maxium effect at 10 uM measured every 1 min for 40 mins in presence of GTP.
For data set [20], the species on record is Sus scrofa. The data set is described as follows: Inhibition of porcine brain tubulin polymerization at 50 uM measured every 1 min for 40 mins in presence of GTP.
Data set [21] has as its system HepG2. As to the kind of experiment: Induction of apoptosis in human HepG2 cells assessed as increase in apoptotic cells at growth inhibitory IC50 measured after 48 hrs by Annexin V-FITC/propidium iodide staining-based flow cytometric analysis relative to control. The data set is classed as functional, cell-based.
The test system of data set [22] is EA.hy 926. The data set is described as follows: Induction of apoptosis in human EAhy926 cells assessed as increase in apoptotic cells at growth inhibitory IC50 measured after 48 hrs by Annexin V-FITC/propidium iodide staining-based flow cytometric analysis relative to control. It is filed as functional, cell-based.
In data set [23] the test system is HepG2. As to the kind of experiment: Induction of apoptosis in human HepG2 cells assessed as necrotic cells at 0.11 uM measured after 48 hrs by Annexin V-FITC/propidium iodide staining-based flow cytometric analysis relative to control. The data set is classed as functional.
In data set [24] the test system is EA.hy 926. As to the kind of experiment: Induction of apoptosis in human EAhy926 cells assessed as necrotic cells at 0.11 uM measured after 48 hrs by Annexin V-FITC/propidium iodide staining-based flow cytometric analysis relative to control. The data set is classed as functional.
Data set [25] relates to EA.hy 926. The data set is described as follows: Antiangiogenic activity against human EAhy926 assessed as inhibition of capillary tube formation at 0.11 uM after 72 hrs by matrigel assay. The data set is classed as functional. The method, boiled down: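 EA.hy 926 cells (4 x 10^4) plated onto Matrigel pre-set 30 min at 37°C in complete DMEM; after 24 h medium replaced by EBM2 alone (control) or EBM2 with 0.28 µM or 0.11 µM drug. Capillary tube formation followed by inverted microscopy up to 72 h.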

Data set [26] can be described thus: Cell cycle arrest in human HepG2 cells assessed as decrease in G0/G1 phase at growth inhibitory IC50 measured after 24 hrs by propidium iodide-staining based FACS analysis. It is filed as functional.
The nature of data set [27]: Cell cycle arrest in human HepG2 cells assessed as decrease in S phase at growth inhibitory IC50 measured after 24 hrs by propidium iodide-staining based FACS analysis. The data set is classed as functional.

Take `COc1ccc(/C=C\c2cc(OC)c(OC)c(OC)c2)cc1N.Cl`: the solubility result in data set [1] was “Soluble”.
`COc1ccc(/C=C\c2cc(OC)c(OC)c(OC)c2)cc1O` [COMBRETASTATIN A4]: the Survival amounted to 50% in data set [2], 35% in [9] and 15% in data set [12]. For the same compound, the IC50 in data set [3] is 0.11 µM; in [4] it was 0.17 µM; in data set [5], under 0.1 µM; in data set [6] it was 2.61 µM; in data set [7] it was 0.44 µM; in data set [8], 3.01 µM. Moreover, inhibition in data set [10] was half-maximal at 1.17 µM (IC50). Besides, the Activity in [11] came out at 33%; in [14] it was 77%; in data set [15] it was 9%; in [23], 20%; in [24], 20%. Moreover, the viability at 72 h in data set [13] was found to be 40%. For the same compound, the result in [16], in data set [17], in data set [21], in data set [22], in data set [26] and in data set [27] was Active. Moreover, the inhibition entry in data set [18], in [20] and in data set [25] was “Active” each time. Besides, the TIME in [19] stood at 0.383 h.

For orientation: IC50 means the point on the concentration scale where inhibition reaches its midpoint.
